According to ChEMBL document CHEMBL1131427, “Synthesis of imidazo[1,2-a]pyridines as antiviral agents” (J Med Chem, 1998):
Values after ≈ are worked out from the molar mass of the structure shown.

Columns and labels:
HEL [1] = test: Inhibition of cell proliferation expressed as CC50; type: functional, Homo sapiens
Human alphaherpesvirus 3 [2] = test: Anti-VZV activity against 07/1 TK- in HEL cells; type: functional, organism-based; details: Human alphaherpesvirus 3, HEL
Human alphaherpesvirus 3 [3] = test: Anti-VZV activity against OKA strain TK+ in HEL cells; type: functional, organism-based; details: Human alphaherpesvirus 3, oka
Human alphaherpesvirus 3 [4] = test: Anti-VZV activity against YS TK+ in HEL cells; type: functional, organism-based; details: Human alphaherpesvirus 3, HEL
Human alphaherpesvirus 3 [5] = test: Anti-VZV activity against YS/R TK- in HEL cells; type: functional, organism-based; details: Human alphaherpesvirus 3, ys-r
Human betaherpesvirus 5 = test: Anti CMV (Cytomegalovirus- virus) activity against AD-169 strain in HEL cells; type: functional, organism-based; details: Human betaherpesvirus 5, HEL
Summary of the method: (§1)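 Run in human embryonic lung (HEL) cells. The value is the 50% virus-inhibitory concentration, given in µg/mL.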

Cytomegalovirus = test: Anti CMV (Cytomegalovirus- virus) activity against Davis strain in HEL cells; type: functional, organism-based; details: Human betaherpesvirus 5, HEL; summary of the method: as §1
[6] = Ratio of Cytotoxicity concentration to that of virus-inhibitory concentration.; type: functional
Summary of the method: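 Selectivity index is the 50% cytotoxic concentration in HEL cells divided by the 50% inhibitory concentration against CMV strain AD-169 in HEL cells.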

HEL [7] = test: The compound was tested for inhibition of cell proliferation in Human Embryonic Lung (HEL) Cells.; type: functional
HEL [8] = test: The compound was tested for Anti-VZV activity against 07/1 strain TK- in HEL cells; type: functional, cell-based; details: Homo sapiens; summary of the method: as §1
HEL [9] = test: The compound was tested for Anti-VZV activity against YS strain TK+ in HEL cells; type: functional, cell-based; details: Homo sapiens; summary of the method: as §1
HEL [10] = test: The compound was tested for Anti-VZV activity against YS/R strain TK- in HEL cells; type: functional, cell-based; details: Homo sapiens; summary of the method: as §1
[11] = Ratio of 50% cytotoxic concentration to 50% virus-inhibitory concentration [the latter based on the 50% inhibitory concentration for CMV (AD-169 strain); type: functional

Row | Compound | CC (HEL [1]) | IC50 (Human alphaherpesvirus 3 [2]) | IC50 (Human alphaherpesvirus 3 [3]) | IC50 (Human alphaherpesvirus 3 [4]) | IC50 (Human alphaherpesvirus 3 [5]) | IC50 (Human betaherpesvirus 5) | IC50 (Cytomegalovirus) | Selectivity index [6] | CC50 (HEL [7]) | IC50 (HEL [8]) | IC50 (HEL [9]) | IC50 (HEL [10]) | Selectivity index [11]
1 | Cc1nc2ccccn2c1CSCc1ccccc1 | 33 µg/mL | 0.5 µg/mL (≈ 1.86 µM) | 0.37 µg/mL (≈ 1.38 µM) | 0.23 µg/mL (≈ 0.857 µM) | 0.28 µg/mL (≈ 1.04 µM) | 0.12 µg/mL (≈ 0.447 µM) | 0.13 µg/mL (≈ 0.484 µM) | 275 | – | – | – | – | –
2 | Cc1ccn2c(CSCc3ccccc3)c(-c3ccccc3)nc2c1 | >50 µg/mL | > 50 µg/mL | > 20 µg/mL | > 20 µg/mL | > 50 µg/mL | > 20 µg/mL | > 20 µg/mL | – | – | – | – | – | –
3 | Cc1ccn2c(CSCc3ccc(Cl)cc3)cnc2c1 | 19 µg/mL | > 5 µg/mL | 2 µg/mL (≈ 6.6 µM) | > 5 µg/mL | > 5 µg/mL | 1.2 µg/mL (≈ 3.96 µM) | 1.6 µg/mL (≈ 5.28 µM) | 16 | – | – | – | – | –
4 | Nc1nc2c(ncn2COC(CO)CO)c(=O)[nH]1 [GANCICLOVIR] | >100 µg/mL | – | – | – | – | 0.5 µg/mL (≈ 1.96 µM) | 0.5 µg/mL (≈ 1.96 µM) | – | – | – | – | – | –
5 | FC(F)(F)c1cc(Cl)c2ncc(CSCc3ccccc3)n2c1 | 40 µg/mL | > 5 µg/mL | 6.6 µg/mL (≈ 18.5 µM) | 8.8 µg/mL (≈ 24.7 µM) | 9.8 µg/mL (≈ 27.5 µM) | > 5 µg/mL | > 5 µg/mL | <8 | – | – | – | – | –
6 | Cc1cc(Br)c2ncc(CSCc3ccccc3)n2c1 | >50 µg/mL | 9 µg/mL (≈ 25.9 µM) | 31 µg/mL (≈ 89.3 µM) | > 50 µg/mL | 4 µg/mL (≈ 11.5 µM) | 1.1 µg/mL (≈ 3.17 µM) | 1.1 µg/mL (≈ 3.17 µM) | >45 | – | – | – | – | –
7 | Cc1c(Br)cc(Br)c2ncc(CSCc3ccccc3)n12 | >50 µg/mL | > 50 µg/mL | > 50 µg/mL | > 50 µg/mL | > 20 µg/mL | > 50 µg/mL | > 50 µg/mL | – | – | – | – | – | –
8 | Cc1ccn2c(CSCc3ccccc3)c(C)nc2c1 | >50 µg/mL | 14.1 µg/mL (≈ 49.9 µM) | 10.5 µg/mL (≈ 37.2 µM) | > 5 µg/mL | 10 µg/mL (≈ 35.4 µM) | 3.4 µg/mL (≈ 12 µM) | 3.5 µg/mL (≈ 12.4 µM) | >15 | – | – | – | – | –
9 | Cc1ccc2ncc(CSCc3ccccc3)n2c1 | 23 µg/mL | 2.58 µg/mL (≈ 9.61 µM) | 0.74 µg/mL (≈ 2.76 µM) | 6.4 µg/mL (≈ 23.8 µM) | 1.2 µg/mL (≈ 4.47 µM) | 0.3 µg/mL (≈ 1.12 µM) | 0.5 µg/mL (≈ 1.86 µM) | 77 | – | – | – | – | –
10 | Cc1ccn2c(CSCc3ccccc3)cnc2c1 | 45 µg/mL | – | 15 µg/mL (≈ 55.9 µM) | 17 µg/mL (≈ 63.3 µM) | 10 µg/mL (≈ 37.3 µM) | 3.5 µg/mL (≈ 13 µM) | 3.5 µg/mL (≈ 13 µM) | 13 | – | – | – | – | –
11 | Cc1ccn2c(CSCCc3ccccc3)cnc2c1 | >50 µg/mL | 0.95 µg/mL (≈ 3.36 µM) | 0.2 µg/mL (≈ 0.708 µM) | 0.5 µg/mL (≈ 1.77 µM) | 0.66 µg/mL (≈ 2.34 µM) | 0.33 µg/mL (≈ 1.17 µM) | 0.35 µg/mL (≈ 1.24 µM) | >151 | – | – | – | – | –
12 | O=c1[nH]c(=O)n([C@H]2C[C@H](O)[C@@H](CO)O2)cc1/C=C/Br [BRIVUDINE] | >50 µg/mL | > 50 µg/mL | 0.0009 µg/mL (≈ 0.0027 µM) | 0.002 µg/mL (≈ 0.006 µM) | > 20 µg/mL | – | – | – | – | – | – | – | –
13 | Cc1cccn2c(CSCc3ccccc3)c(-c3ccccc3)nc12 | 13 µg/mL | > 2 µg/mL | > 2 µg/mL | > 2 µg/mL | 2 µg/mL (≈ 5.81 µM) | 1.2 µg/mL (≈ 3.48 µM) | > 2 µg/mL | 11 | – | – | – | – | –
14 | Cc1ccc(C)n2c(CSCc3ccccc3)cnc12 | 3 µg/mL | > 2 µg/mL | > 2 µg/mL | > 2 µg/mL | > 2 µg/mL | 1.2 µg/mL (≈ 4.25 µM) | > 2 µg/mL | 2.5 | – | – | – | – | –
15 | Cc1cc(Br)cn2c(CSCc3ccccc3)cnc12 | >50 µg/mL | 1.4 µg/mL (≈ 4.03 µM) | 5.5 µg/mL (≈ 15.8 µM) | 7 µg/mL (≈ 20.2 µM) | 0.86 µg/mL (≈ 2.48 µM) | 0.12 µg/mL (≈ 0.346 µM) | 0.12 µg/mL (≈ 0.346 µM) | >417 | – | – | – | – | –
16 | Cc1ccn2c(CSCC(F)(F)F)cnc2c1 | – | – | > 50 µg/mL | – | – | 40 µg/mL (≈ 154 µM) | 42 µg/mL (≈ 161 µM) | – | > 50 µg/mL | > 50 µg/mL | > 50 µg/mL | > 50 µg/mL | >1.2
17 | Cc1ccn2c(CSCc3ccccc3Cl)cnc2c1 | 18 µg/mL | > 5 µg/mL | 1.8 µg/mL (≈ 5.94 µM) | > 5 µg/mL | > 5 µg/mL | 0.5 µg/mL (≈ 1.65 µM) | 0.7 µg/mL (≈ 2.31 µM) | 36 | – | – | – | – | –
18 | Nc1nc2c(ncn2COCCO)c(=O)[nH]1 [ACYCLOVIR] | >100 µg/mL | – | – | – | – | – | – | – | – | – | – | – | –
19 | Cc1cccn2c(CSCc3ccccc3)cnc12 | 8 µg/mL | 0.4 µg/mL (≈ 1.49 µM) | 0.9 µg/mL (≈ 3.35 µM) | 0.3 µg/mL (≈ 1.12 µM) | > 1 µg/mL | 0.2 µg/mL (≈ 0.745 µM) | 0.2 µg/mL (≈ 0.745 µM) | 40 | – | – | – | – | –
